The text below walks through data of the array DNA melting data of Ke et al. (doi:10.1101/2024.01.08.574731).

Data set [1] can be described thus: folding enthalpy; higher = less favourable; fluorescence melt of hairpins on a sequencing array, two-state fit. The note with it: sodium 0.088 M. The procedure, abridged: (§1)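 With Cy3 and quencher oligos annealed, library hairpins on a sequenced MiSeq flow cell were imaged for Cy3 fluorescence in 50 mM Na-HEPES pH 8.0, 25 mM NaCl, in 2.5 °C steps up to 60 °C. Melting temperature and folding enthalpy were derived from bootstrapped two-state fits of signals normalised to pre-quench Cy3 and to control constructs. Four replicates were combined by inverse variance, with fitted temperatures raised by 9.35 °C to match UV melts.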

Data set [2] in a line: melting temperature; fluorescence melt of hairpins on a sequencing array, two-state fit, raised by 9.35 °C to match UV melts. To be noted: sodium 0.088 M. In short, it runs like this:
as §1

As for CGTGCCGGAAACGGGACG (((.(((....))).))), the folding enthalpy in data set [1] is -37.6 kcal/mol. Further, the Tm in data set [2] amounted to 62.9 °C.

GCGAACGGAAACGTCCGC (((.(((....))).))): in data set [1], the folding enthalpy is -40.2 kcal/mol. The Tm in data set [2] worked out at 54.6 °C.

Take GTCACTGGAAACGGTGAC (((((.(....).))))): in data set [1], the folding enthalpy was -47.5 kcal/mol. Further, in data set [2], the Tm turned out to be 52.7 °C.

Consider GATCCTATCAAGGATC ((((((....)))))), for which the folding enthalpy in data set [1] was -34.3 kcal/mol. In data set [2], the Tm came to 54.6 °C.

On to GACGCGGGAAACTGCGTC (((((.(....).))))), for which the folding enthalpy in data set [1] was -35.2 kcal/mol. In addition, in data set [2], the Tm is 64 °C.

As to GCCAGGCGAAAGCTTTGC ((.(.((....)).).)), the folding enthalpy in data set [1] is -11.5 kcal/mol. Further, in data set [2], the Tm worked out at 33.4 °C.

For the sequence GCATTCGAAAGAAGCTGC ((((((....)))..))), the folding enthalpy in data set [1] was -23.5 kcal/mol. Further, in data set [2], the Tm worked out at 40.8 °C.

GGTGGGGAAACCCACC ((((((....)))))): the folding enthalpy in data set [1] is -42.9 kcal/mol. For the same sequence, the Tm in data set [2] came to 68.1 °C.

In the case of GTTTTTGGAAACAAGAAC (((.(((....))).))), in data set [1], the folding enthalpy was -19.6 kcal/mol. Further, in data set [2], the Tm was determined as 32.7 °C.

Regarding GATCACCCACGTGATC ((((((....)))))), in data set [1], the folding enthalpy is -47 kcal/mol. The Tm in data set [2] worked out at 56.5 °C.

As for GCACCCGAAAGGGATGC ((((((....))).))), in data set [1], the folding enthalpy is -28.7 kcal/mol. In addition, the Tm in data set [2] is 60.5 °C.

Take GAGATGGGAAACCATCCC (.(((((....))))).): the folding enthalpy in data set [1] was -13.1 kcal/mol. In addition, the Tm in data set [2] stood at 38.7 °C.

On to GCCAGAGGAAACCCTGGC (((((.(....).))))), for which the folding enthalpy in data set [1] was -41 kcal/mol. In addition, the Tm in data set [2] was 52.4 °C.

In the case of GACCGCGAAAGCGCCGTC ((((((....)))..))), the folding enthalpy in data set [1] was -14.1 kcal/mol. For the same sequence, the Tm in data set [2] was 36.6 °C.

As to GCTCTTGGAAACAGGAGC ((((.((....)).)))), the folding enthalpy in data set [1] was -33.9 kcal/mol. For the same sequence, in data set [2], the Tm came to 48.9 °C.

With GAGCCACGAAAGTGCCTC (((.(((....))).))), the folding enthalpy in data set [1] was -16.9 kcal/mol. The Tm in data set [2] was found to be 42.1 °C.

For GCAGGGCGAAAGCCAAGC ((..(((....)))..)), in data set [1], the folding enthalpy was -17.2 kcal/mol. In data set [2], the Tm was 53.4 °C.

For GTGTGACGAAAGTCCAC (((.(((....)))))), the folding enthalpy in data set [1] was -40.2 kcal/mol. For the same sequence, the Tm in data set [2] amounted to 52.3 °C.

For the sequence GGTTATGGAAACATAACC (((((((....))))))), in data set [1], the folding enthalpy was -41.1 kcal/mol. In addition, the Tm in data set [2] came to 55.6 °C.

For the sequence GTCTAAGGAAACTTAGGC (.(((((....))))).), the folding enthalpy in data set [1] was -25.5 kcal/mol. Also, the Tm in data set [2] stood at 38.1 °C.

As for GATCCGTTGCGGATC ((((((...)))))), the folding enthalpy in data set [1] is -43 kcal/mol. Also, the Tm in data set [2] turned out to be 57.3 °C.

For GGAGCTGGAAACAACTCC ((((.((....)).)))), the folding enthalpy in data set [1] is -31.2 kcal/mol. Moreover, in data set [2], the Tm amounted to 42.6 °C.

Turning to GATCAACGGTTTGATC ((((((....)))))), the folding enthalpy in data set [1] is -30.1 kcal/mol. Besides, the Tm in data set [2] amounted to 40.9 °C.

Turning to GGCATGCGAAAGCAGCC (((.(((....)))))), in data set [1], the folding enthalpy is -21.6 kcal/mol. The Tm in data set [2] turned out to be 64.3 °C.

As to GCAACACGAAAGTGTGC (((.(((....)))))), in data set [1], the folding enthalpy is -19 kcal/mol. The Tm in data set [2] was 60.2 °C.

For GCAGGTCCGAAAGGATGC (((..(((....)))))), in data set [1], the folding enthalpy was -16.6 kcal/mol. Further, in data set [2], the Tm turned out to be 37.7 °C.

Regarding GATCTGTTCGCAGATC ((((((....)))))), the folding enthalpy in data set [1] was -47.6 kcal/mol. In data set [2], the Tm was 53.4 °C.

As to GCCCAAGGAAACCTAGGC (((.(.(....).).))), in data set [1], the folding enthalpy was -22.2 kcal/mol. For the same sequence, the Tm in data set [2] was determined as 32.8 °C.

As to GATCGAGTCTTCGATC ((((((....)))))), the folding enthalpy in data set [1] was -37.6 kcal/mol. In data set [2], the Tm is 58.4 °C.

For the sequence GCGTTGGGACGC ((((....)))), the folding enthalpy in data set [1] is -24.9 kcal/mol. In addition, in data set [2], the Tm worked out at 55.2 °C.

As to GATCCGCGCCCGGATC ((((((....)))))), the folding enthalpy in data set [1] was -45.8 kcal/mol. In addition, in data set [2], the Tm amounted to 56.5 °C.

Consider GTGTCGGGAAACCAACAC ((((.((....)).)))), for which, in data set [1], the folding enthalpy was -33.7 kcal/mol. The Tm in data set [2] came to 42.9 °C.

Turning to GACTGAGAAATCAGTC ((((((....)))))), in data set [1], the folding enthalpy was -33 kcal/mol. The Tm in data set [2] was found to be 53.1 °C.

On to GCGAGGACTCGC ((((....)))), for which the folding enthalpy in data set [1] was -31.9 kcal/mol. Moreover, the Tm in data set [2] turned out to be 56.1 °C.

Take GCGGTACTCCGC ((((....)))): in data set [1], the folding enthalpy is -23.3 kcal/mol. Also, the Tm in data set [2] amounted to 64.1 °C.

As for GGCAGGGGAAACCTTGCC ((((.((....)).)))), the folding enthalpy in data set [1] was -49.2 kcal/mol. The Tm in data set [2] was determined as 55.3 °C.

Regarding GGATTCACGAAAGTGTCC (((..(((....)))))), the folding enthalpy in data set [1] was -12.5 kcal/mol. The Tm in data set [2] worked out at 29.8 °C.
